From publication PMC6243397 (ACS Chemical Biology, 2018)
Read-outs that look alike come from different tables or passages of the source.

Tests used:
[1] = Mouse liver microsome stability assay; format: in vitro ADME; conditions: percentage remaining relative to t0
[2] = Stability control without microsomes; format: physicochemical; conditions: microsomes replaced with PBS, percentage remaining relative to t0
[3] = Assessment of hematological toxicity; format: in vivo, mouse; conditions: single IV dose 125 mg/kg, 7 days post-treatment
In short: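 Mice received a single IV dose of 125 mg/kg test compound. Whole blood was collected 7 days post-dose and a complete blood count run per mouse (total WBC, lymphocytes, neutrophils). Four mice per cohort; error is SEM. Groups were compared with control by two-tailed two-sample Student's t test assuming equal variance.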

[4] = cited from earlier work
[5] = in vivo blood-brain barrier permeability; conditions: CD-1 IGS, mouse, brain and serum, iv, 25 mg/kg
human GBM cell lines = test: Panel of human GBM cell lines, viability; format: cell-based
U87 cells = test: O6-methyldeoxyguanosine quantitation; format: cell-based, human; conditions: 100 or 1000 μM, 8 h
In short: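 U87 cells were treated with 100 or 1000 μM test compound for 8 h. Genomic DNA was isolated, quantified and hydrolysed to deoxyribonucleosides. O6-methyldeoxyguanosine was quantitated by LC-MS/MS and expressed per 10 μg DNA.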

[6] = Hydrolytic stability in PBS; format: physicochemical; conditions: pH 7.4, t1/2 in PBS, PBS pH 7.4, 37 °C

| SMILES | stability (2 h, microsomes) [1] [%] | stability (2 h, no microsomes) [2] [%] | also measured |
| --- | --- | --- | --- |
| CCCCN(CCCC)C(=O)c1ncn2c(=O)n(C)nnc12 [Compound 7] | 1 ± 1 | 98 ± 3 | – |
| CCN(CC)C(=O)c1ncn2c(=O)n(C)nnc12 [Compound 6] | 81 ± 1 | 95 ± 2 | – |
| Cn1nnc2c(C(N)=O)ncn2c1=O [TMZ, temozolomide] | 87 ± 6 | 86 ± 4 | myelosuppression / white blood cell count [3]: white blood cell (WBC) depletion relative to control mice; half-life in humans ([4]; humans): ~2 h; half-life in vivo and in aqueous solutions in vitro ([4]; in vivo and in aqueous solutions in vitro): ~2 h; Kp at 5 min [5]: 0.23 ± 0.03; IC50 (human GBM cell lines; read-out: IC50 in cell lines with negligible MGMT expression): ≤ 50 µM; IC50 (human GBM cell lines; read-out: IC50 in cell lines with significant MGMT expression): > 300 µM; concentration of O6-methylated deoxyguanosine (U87 cells): Dose dependent increases |
| Cn1nnc2c(Cl)ncn2c1=O [Compound 19] | 91 ± 3 | 91 ± 1 | – |
| Cc1ncn2c(=O)n(C)nnc12 [Compound 14] | – | – | half-life [6]: 40 h |
| Cn1nnc2c(-c3ccccc3)ncn2c1=O [Compound 23] | 44 ± 2 | 103 ± 5 | – |
